Measured values from ChEMBL document CHEMBL4229573, “Discovery of Quinazolines That Activate SOS1-Mediated Nucleotide Exchange on RAS” (ACS Med Chem Lett, 2018).
The source made the active and inactive calls. The calls are words filed in the database; no cut-off is given here.

Assays:
[1] = molecular target: T1, Son of sevenless homolog 1 (Homo sapiens) (UniProt Q07889); assay: Biphasic activity at SOS1 in human HeLa cells assessed as reduction in ERK1/2 T202/Y204 phosphorylation at 100 uM measured after 30 mins by Western blot analysis; assay type: cell-based
T1 sequence (whole entry): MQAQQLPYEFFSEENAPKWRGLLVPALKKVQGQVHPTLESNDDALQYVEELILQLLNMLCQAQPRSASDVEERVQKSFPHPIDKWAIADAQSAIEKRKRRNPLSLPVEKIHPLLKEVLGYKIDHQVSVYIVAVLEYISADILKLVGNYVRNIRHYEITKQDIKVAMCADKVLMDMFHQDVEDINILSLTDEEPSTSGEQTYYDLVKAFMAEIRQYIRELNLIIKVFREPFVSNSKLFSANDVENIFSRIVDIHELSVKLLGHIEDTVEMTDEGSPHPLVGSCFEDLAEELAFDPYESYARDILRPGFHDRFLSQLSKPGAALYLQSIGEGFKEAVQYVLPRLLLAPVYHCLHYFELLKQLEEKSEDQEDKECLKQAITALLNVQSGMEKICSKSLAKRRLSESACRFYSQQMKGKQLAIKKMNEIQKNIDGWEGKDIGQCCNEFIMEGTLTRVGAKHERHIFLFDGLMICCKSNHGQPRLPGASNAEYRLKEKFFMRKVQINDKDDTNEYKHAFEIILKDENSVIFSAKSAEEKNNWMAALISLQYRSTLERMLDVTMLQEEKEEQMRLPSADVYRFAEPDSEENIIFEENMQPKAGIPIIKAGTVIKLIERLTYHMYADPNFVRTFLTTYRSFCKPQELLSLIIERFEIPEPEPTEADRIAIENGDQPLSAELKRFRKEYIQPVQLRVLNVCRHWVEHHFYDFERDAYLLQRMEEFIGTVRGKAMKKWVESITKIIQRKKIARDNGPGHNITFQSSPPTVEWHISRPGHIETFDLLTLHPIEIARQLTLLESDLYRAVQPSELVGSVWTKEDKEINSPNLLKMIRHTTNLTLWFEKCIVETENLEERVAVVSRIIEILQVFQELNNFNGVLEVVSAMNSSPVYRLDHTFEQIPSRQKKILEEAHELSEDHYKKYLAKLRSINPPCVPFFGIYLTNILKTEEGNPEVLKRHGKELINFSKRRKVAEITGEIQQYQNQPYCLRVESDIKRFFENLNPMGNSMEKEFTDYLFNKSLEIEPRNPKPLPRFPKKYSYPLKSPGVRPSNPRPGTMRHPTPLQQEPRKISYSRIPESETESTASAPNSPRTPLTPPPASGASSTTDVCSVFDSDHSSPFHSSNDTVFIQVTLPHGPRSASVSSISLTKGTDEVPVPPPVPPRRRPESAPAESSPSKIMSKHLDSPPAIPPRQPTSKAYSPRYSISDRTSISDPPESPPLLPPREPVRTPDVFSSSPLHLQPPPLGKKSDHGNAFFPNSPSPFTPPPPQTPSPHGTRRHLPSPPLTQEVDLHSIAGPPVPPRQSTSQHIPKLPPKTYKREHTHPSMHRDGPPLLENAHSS
Summary of the method: (§1)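 HeLa cells treated for 30 min with compound at concentrations up to 100 μM. RAS-GTP and ERK1/2 phosphorylated at T202/Y204 were detected by blotting and quantified. EGF (50 ng/mL, 5 min) served as the positive control for pathway activation.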

[2] = molecular target: T1, Son of sevenless homolog 1 (Homo sapiens); assay: Activation of SOS1 in human HeLa cells assessed as effect on RAS-GTP levels by measuring […] at 50 uM after 30 mins by active RAS pull-down assay relative to control; assay type: cell-based; summary of the method: as §1
[3] = molecular target: T1, Son of sevenless homolog 1 (Homo sapiens); assay: Activation of SOS1 in human HeLa cells assessed as effect on ERK1/2 phosphorylation at T202/Y204 residue by measuring […] at 25 uM after 30 mins by Western blot analysis relative to control; assay type: cell-based; summary of the method: as §1
[4] = molecular target: T1, Son of sevenless homolog 1 (Homo sapiens); assay: Activation of SOS1 in human HeLa cells assessed as effect on ERK1/2 phosphorylation at T202/Y204 residue by measuring […] at 50 uM after 30 mins by Western blot analysis relative to control; assay type: cell-based; summary of the method: as §1
[5] = molecular target: T1, Son of sevenless homolog 1 (Homo sapiens); assay: Activation of SOS1 in human HeLa cells assessed as effect on ERK1/2 phosphorylation at T202/Y204 residue by measuring […] at 100 uM after 30 mins by Western blot analysis relative to control
[6] = molecular target: T1, Son of sevenless homolog 1 (Homo sapiens); assay: Activation of SOS1 in human HeLa cells assessed as effect on ERK1/2 phosphorylation at T202/Y204 residue by measuring […] at 12.5 uM after 30 mins by Western blot analysis relative to control; assay type: cell-based; summary of the method: as §1
[7] = molecular target: T1, Son of sevenless homolog 1 (Homo sapiens); assay: Activation of SOS1 in human HeLa cells assessed as effect on RAS-GTP levels by measuring […] at 100 uM after 30 mins by active RAS pull-down assay relative to control; assay type: cell-based; summary of the method: as §1
[8] = molecular target: T1, Son of sevenless homolog 1 (Homo sapiens); assay: Activation of SOS1 in human HeLa cells assessed as effect on ERK1/2 phosphorylation at T202/Y204 residue by measuring […] at 3.1 uM after 30 mins by Western blot analysis relative to control; assay type: cell-based; summary of the method: as §1
[9] = molecular target: T1, Son of sevenless homolog 1 (Homo sapiens); assay: Activation of SOS1 in human HeLa cells assessed as effect on ERK1/2 phosphorylation at T202/Y204 residue by measuring […] at 6.3 uM after 30 mins by Western blot analysis relative to control; assay type: cell-based; summary of the method: as §1
[10] = molecular target: T1, Son of sevenless homolog 1 (Homo sapiens); assay: Activation of SOS1 in human HeLa cells assessed as effect on RAS-GTP levels by measuring […] at 3.1 uM after 30 mins by active RAS pull-down assay relative to control; assay type: cell-based; summary of the method: as §1
[11] = molecular target: T1, Son of sevenless homolog 1 (Homo sapiens); assay: Activation of SOS1 in human HeLa cells assessed as effect on RAS-GTP levels by measuring […] at 12.5 uM after 30 mins by active RAS pull-down assay relative to control; assay type: cell-based; summary of the method: as §1
[12] = molecular target: T1, Son of sevenless homolog 1 (Homo sapiens); assay: Activation of SOS1 in human HeLa cells assessed as effect on RAS-GTP levels by measuring […] at 6.3 uM after 30 mins by active RAS pull-down assay relative to control; assay type: cell-based; summary of the method: as §1
[13] = molecular target: T1, Son of sevenless homolog 1 (Homo sapiens); assay: Activation of SOS1 in human HeLa cells assessed as effect on RAS-GTP levels by measuring […] at 25 uM after 30 mins by active RAS pull-down assay relative to control; assay type: cell-based; summary of the method: as §1
[14] = molecular target: Mitogen-activated protein kinase 1 (Homo sapiens) (UniProt P28482); assay: Inhibition of human ERK2 using myelin basic protein as substrate measured in presence of [gamma33P]ATP
Sequence of Mitogen-activated protein kinase 1 (Homo sapiens) (P28482 whole entry): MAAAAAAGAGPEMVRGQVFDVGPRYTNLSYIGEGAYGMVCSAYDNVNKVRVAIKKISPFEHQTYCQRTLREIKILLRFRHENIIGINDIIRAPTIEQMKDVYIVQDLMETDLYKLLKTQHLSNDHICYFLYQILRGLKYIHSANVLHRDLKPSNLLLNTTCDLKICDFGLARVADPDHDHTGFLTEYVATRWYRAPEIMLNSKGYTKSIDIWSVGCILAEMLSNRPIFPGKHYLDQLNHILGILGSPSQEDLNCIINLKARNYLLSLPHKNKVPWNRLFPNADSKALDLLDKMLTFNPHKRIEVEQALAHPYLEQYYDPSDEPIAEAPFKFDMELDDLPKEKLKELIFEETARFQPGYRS

[15] = molecular target: Mitogen-activated protein kinase 3 (Homo sapiens) (UniProt P27361); assay: Inhibition of human ERK1 using myelin basic protein as substrate measured in presence of [gamma33P]ATP
Sequence of Mitogen-activated protein kinase 3 (Homo sapiens) (P27361 whole entry): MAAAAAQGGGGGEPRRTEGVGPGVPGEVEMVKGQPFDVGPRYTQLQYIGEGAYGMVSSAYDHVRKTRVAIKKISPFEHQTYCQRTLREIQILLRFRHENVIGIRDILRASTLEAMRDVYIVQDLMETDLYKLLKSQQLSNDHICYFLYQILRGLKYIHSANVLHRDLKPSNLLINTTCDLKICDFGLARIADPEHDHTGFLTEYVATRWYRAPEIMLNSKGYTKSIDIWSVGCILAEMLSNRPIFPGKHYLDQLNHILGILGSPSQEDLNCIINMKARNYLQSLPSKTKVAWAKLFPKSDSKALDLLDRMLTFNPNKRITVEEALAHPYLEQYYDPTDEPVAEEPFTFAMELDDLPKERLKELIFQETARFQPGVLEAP

Row | SMILES | Activity [1] | fold change (FC) [2] | fold change (FC) [3] | fold change (FC) [4] | fold change (FC) [5] | fold change (FC) [6] | fold change (FC) [7] | fold change (FC) [8] | fold change (FC) [9] | fold change (FC) [10] | fold change (FC) [11] | fold change (FC) [12] | fold change (FC) [13] | inhibition [14] | inhibition [15]
1 | CC[C@@H](Nc1nc(Nc2ccc(F)c(Cl)c2)nc2ccccc12)C1CCC1 | inactive | – | – | – | – | – | – | – | – | – | – | – | – | – | –
2 | Clc1cc(Cl)cc(Nc2nc(NCc3ccco3)c3ccccc3n2)c1 | inactive | – | – | – | – | – | – | – | – | – | – | – | – | – | –
3 | C[C@@H](Nc1nc(Nc2ccc(F)c(Cl)c2)nc2ccccc12)C1CCC1 | inactive | – | – | – | – | – | – | – | – | – | – | – | – | – | –
4 | C[C@@H](Nc1nc(Nc2ccc(F)c(Cl)c2)nc2c(C3=CCNCC3)cccc12)C1CC1 | – | 1.56 | 1.98 | 1.16 | 0.58 | 1.98 | 1.51 | 1.43 | 1.29 | 1.41 | 1.72 | 1.08 | 1.6 | – | –
5 | C[C@@H](Nc1nc(Nc2ccc(F)c(Cl)c2)nc2ccccc12)C1CC1 | – | 1.26 | 1.61 | 3.68 | 4.01 | 1.67 | 1.39 | 1.16 | 1.03 | 0.95 | 0.53 | 0.85 | 0.69 | inactive | inactive
6 | CC(C)C[C@@H](Nc1nc(Nc2ccc(F)c(Cl)c2)nc2ccccc12)C1CC1 | inactive | – | – | – | – | – | – | – | – | – | – | – | – | – | –
7 | C[C@@H](Nc1nc(Nc2ccc(F)c(Cl)c2)nc2c(CCN)cccc12)C1CC1 | – | 1.61 | 1.87 | 1.18 | 0.44 | 1.59 | 1.66 | 1.11 | 1.82 | 1.22 | 0.97 | 1.64 | 1.58 | – | –
8 | C[C@@H](Nc1nc(Nc2ccc(F)c(Cl)c2)nc2c(CN)cccc12)C1CC1 | – | 1.14 | 2.52 | 2.43 | 0.59 | 1.83 | 1.54 | 1.05 | 0.94 | 1.15 | 0.98 | 1.39 | 1.18 | – | –
9 | CC[C@H](Nc1nc(Nc2ccc(F)c(Cl)c2)nc2ccccc12)C1CC1 | inactive | – | – | – | – | – | – | – | – | – | – | – | – | – | –
